Experiment [1] deals with H9c2. Kind of experiment: Anti-ischemic activity against ischemia/reperfusion-induced rat H9c2 cell death assessed as cell viability at 10 uM (Rbv = 63 +/- 2%). The format is functional. The note with it: read-out: Activity.
Experiment [2] concerns Rattus norvegicus. Kind of experiment: Anti-ischemic activity against in Langendorff perfused Wistar rat heart assessed as reduction in ischemia-induced left ventricular tissue injury at 40 mg/kg, ip by morphological analysis. The format is functional, organism-based. Details: dose 40 mg/kg. The note with it: Wister. Put shortly:
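Hearts came from rats pre-treated at 40 mg/kg and underwent ischemia/reperfusion in Langendorff perfusion. Left ventricles were analysed morphologically for injured tissue. Infarct size was expressed as % of left ventricular area (Ai/ALV%).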

Experiment [3] concerns Rattus norvegicus. Kind of experiment: Anti-ischemic activity against Langendorff perfused Wistar rat heart assessed as recovery of post-ischemic inotropic functionality measured during whole reperfusion period at 40 mg/kg, ip relative to control. Format: functional, organism-based. Details: dose 40 mg/kg. The note with it: Wister. Summed up:
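Rats pre-treated with test agent 40 mg/kg before heart isolation. Langendorff-perfused hearts underwent ischemia then reperfusion. Rate-pressure product (RPP) was recorded over the reperfusion period and expressed as % of pre-ischemic RPP.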

Experiment [4] relates to H9c2. As to the kind of experiment: Anti-ischemic activity against ischemia/reperfusion-induced rat H9c2 cell death assessed as cell viability at 10 uM in presence of mito-KATP channel blocker 5-hydroxydecanoic acid. Format: functional, cell-based.
Experiment [5] has as its system H9c2. Kind of experiment: Anti-ischemic activity against ischemia/reperfusion-induced rat H9c2 cell death assessed as cell viability at 100 uM (Rbv = 63 +/- 2%). The format is functional. The note with it: read-out: Activity.
For experiment [6], the system named is H9c2. Kind of experiment: Anti-ischemic activity against ischemia/reperfusion-induced rat H9c2 cell death assessed as cell viability at 100 uM in presence of mito-KATP channel blocker 5-hydroxydecanoic acid. The format is functional, cell-based.

Here are results for eight compounds from ChEMBL document CHEMBL1759860, “Synthesis and biological evaluation of 5-membered spiro heterocycle-benzopyran derivatives against myocardial ischemia” (2011).

The source made the active and inactive calls. The rule behind the calls is not given here.

Regarding `CC1(C)CC2(OC(=O)N(Cc3ccc(NS(C)(=O)=O)cc3)C2=N)c2cc(Br)ccc2O1` (racemic), in the experiment on H9c2 [1], the viability at 10 µM was 78%.

On to `CC(=O)Nc1ccc(CN2C(=N)C3(CC(C)(C)Oc4ccccc43)OC2=O)cc1` (racemic), for which the viability at 10 µM in the experiment with H9c2 [1] came to 68%.

As for `CC(=O)Nc1ccc(CN2C(=N)C3(CC(C)(C)Oc4ccc(Br)cc43)OC2=O)cc1` (racemic), the viability at 10 µM in the experiment on H9c2 [1] came to 76%.

On to `CC(=O)Nc1ccc(CN2CC3(CC(C)(C)Oc4ccccc43)OCC2=O)cc1` (stereo not given), for which the result in the experiment with Rattus norvegicus [2] and with Rattus norvegicus [3] was Active. Besides, the viability at 10 µM in the experiment with H9c2 [1] is 99%. Also, in the experiment with H9c2 [4], the outcome was inactive.

Turning to `CC1=Nc2ccc(Cl)cc2S(=O)(=O)N1` [DIAZOXIDE], the viability at 100 µM with H9c2 [5] was found to be 103%. The outcome in the experiment on H9c2 [6] was inactive.

As to `CC1(C)CC2(CN(Cc3ccc(NS(C)(=O)=O)cc3)C(=O)O2)c2ccccc2O1` (racemic), the viability at 10 µM in the experiment with H9c2 [1] came out at 84%.

Take `CC(=O)Nc1ccc(CN2CC3(CC(C)(C)Oc4ccc(Br)cc43)OC2=O)cc1` (racemic): the viability at 10 µM with H9c2 [1] stood at 81%.

With `CC(=O)Nc1ccc(CN2CC3(CC(C)(C)Oc4ccccc43)OC2=O)cc1` (racemic), the result in the experiment on Rattus norvegicus [2] and with Rattus norvegicus [3] was Active. For the same compound, the viability at 10 µM with H9c2 [1] worked out at 92%. Besides, the outcome in the experiment on H9c2 [4] was inactive.
